How the values were obtained:
[1] = tested on: Cavia porcellus; experiment: Methacholine challenge test was performed on guinea pigs by administration of compound at 25 mg/kg perorally; type: functional; settings: route oral
How it was run: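 Hartley guinea pigs, six per treatment, dosed orally at 25 mg/kg 15 min before challenge. Exposed for 10 min to 0.1% methacholine chloride aerosol from two nebulizers in a closed chamber, air pressure 10 lb/in.². Time from aerosol onset to collapse recorded and averaged ± S.E.M. Non-collapsing animals removed at 10 min and scored 10.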

[2] = species on record: Canis familiaris; experiment: Pulmonary selectivity measured as the ratio of salivation and bronchospasm; type: functional, Canis lupus familiaris, Bronchiole
How it was run: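 Pilocarpine-infused dog model measuring pulmonary resistance and salivary output under cumulative iv doses (1–10,000 μg/kg). ID50 for each response by log dose–response linear regression. Selectivity = ID50 for salivation inhibition divided by ID50 for bronchospasm inhibition. Most compounds tested in one dog.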

[3] = species on record: Canis familiaris; experiment: Compound dose for inhibiting dog cholinergic bronchoconstriction by 50% of control value.; type: functional; settings: Canis lupus familiaris, Lung; read-out: ID50 (the source's name)
How it was run: (§1)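 Dogs with femoral vein cannulated; respiratory rate, heart rate and arterial pressure monitored. Bunolol 0.5 mg/kg iv given 30 min before pilocarpine nitrate infusion (0.2 mg/kg/h) to induce bronchospasm and salivation. Saliva collected from catheterized Wharton's duct every 5 min. Cumulative iv doses 1–10,000 μg/kg given every 5 min. ID50 by linear regression of log cumulative dose vs % inhibition. Mostly one dog per compound.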

[4] = species on record: Canis familiaris; experiment: Inhibition of dog salivation by 50% of control value.; type: functional; settings: Canis lupus familiaris; read-out: ID50 (the source's name); how it was run: as §1

| SMILES | Collapse time [1] | Ratio [2] | ED50 [3] | ED50 [4] |
| --- | --- | --- | --- | --- |
| Cc1cc2oc(=O)c3c(c2cc1C)CCN(CC(C)N1CCCC1)C3 (configuration not stated) | 8.2 min | 2.2 | 0.315 mg/kg | 0.699 mg/kg |
| CCOc1cc2oc(=O)c3c(c2cc1OCC)CCN(CC(C)N1CCCC1)C3 (configuration not stated) | 9.4 min | 1.6 | 0.099 mg/kg | 0.163 mg/kg |
| CCN(CC)C(C)CN1CCc2c(c(=O)oc3cc(OC)c(OC)cc23)C1 (configuration not stated) | 7.8 min | 3.5 |  |  |
| COc1ccc2c3c(c(=O)oc2c1)CN(CCN1CCCCCC1)CC3 | 8 min | 1.8 | 0.223 mg/kg | 0.398 mg/kg |
| CCNC(C)CN1CCc2c(c(=O)oc3cc(OC)ccc23)C1 (configuration not stated) | 7.5 min | 2.6 | 0.086 mg/kg | 0.227 mg/kg |
| CCCN(C)C(C)CN1CCc2c(c(=O)oc3cc(C)ccc23)C1 (configuration not stated) | 5.4 min | 1.6 | 0.192 mg/kg | 0.304 mg/kg |
| CCN(CC)C(C)CN1CCc2c(c(=O)oc3cc(C)ccc23)C1 (configuration not stated) | 6.6 min | 4.6 |  |  |
| CCCN(CCC)CCN1CCc2c(c(=O)oc3cc(OC)ccc23)C1 | 7 min | 2 | 0.428 mg/kg | 0.855 mg/kg |
| COc1ccc2c3c(c(=O)oc2c1)CN(CCN1CCCCC1)CC3 | 9.5 min | 0.69 | 0.205 mg/kg | 0.141 mg/kg |
| COc1cc2oc(=O)c3c(c2cc1OC)CCN(CCN1C(C)(C)CCCC1(C)C)C3 | 2.8 min |  |  |  |
| COc1cc2oc(=O)c3c(c2cc1OC)CCN(CC(C)N(C)C)C3 (configuration not stated) | 5.2 min | 4.5 |  |  |
| COc1ccc2c3c(c(=O)oc2c1)CN(CC(C)N(C)C)CC3 (configuration not stated) | 10 min | 1.1 | 0.025 mg/kg | 0.027 mg/kg |
| CC(C)c1ccc2c3c(c(=O)oc2c1)CN(CCN1CC2CCC(CC2)C1)CC3 | 6.2 min | 0.61 | 0.209 mg/kg | 0.128 mg/kg |
| Cc1ccc2c3c(c(=O)oc2c1)CN(CCN1CC2CCC(CC2)C1)CC3 | 5 min | 1.9 | 0.235 mg/kg | 0.452 mg/kg |
| CCCN(CC)C(C)CN1CCc2c(c(=O)oc3cc(C)ccc23)C1 (configuration not stated) | 7.6 min | 1.6 | 0.116 mg/kg | 0.182 mg/kg |
| COc1cc2oc(=O)c3c(c2cc1OC)CCN(CC(C)N1CCCCC1)C3 (configuration not stated) | 10 min | 1.3 | 0.129 mg/kg | 0.168 mg/kg |
| CC(CN1CCc2c(c(=O)oc3ccccc23)C1)N1CCCC1 (configuration not stated) | 10 min | 2.2 | 0.088 mg/kg | 0.19 mg/kg |
| CCNC(C)CN1CCc2c(c(=O)oc3cc(C)ccc23)C1 (configuration not stated) | 10 min | 0.36 | 0.627 mg/kg | 0.225 mg/kg |
| CCN(CC)C(C)CN1CCc2c(c(=O)oc3cc(OC)ccc23)C1 (configuration not stated) | 10 min | 1.2 | 0.038 mg/kg | 0.046 mg/kg |
| CCCN(CC)C(C)CN1CCc2c(c(=O)oc3ccccc23)C1 (configuration not stated) | 6.4 min | 0.88 | 1.11 mg/kg | 0.97 mg/kg |
| CCN(CC)C(C)CN1CCc2c(c(=O)oc3ccccc23)C1 (configuration not stated) | 10 min | 6.9 |  |  |
| CCN(CC)CCN1CCc2c(c(=O)oc3cc(OC)ccc23)C1 | 8 min | 0.4 | 0.394 mg/kg | 0.158 mg/kg |
| Cc1ccc2c3c(c(=O)oc2c1)CN(CC(C)N1CCCCC1)CC3 (configuration not stated) | 9.7 min | 2.7 | 0.04 mg/kg | 0.108 mg/kg |
| CCc1ccc2c3c(c(=O)oc2c1)CN(CCN1CC2CCC(CC2)C1)CC3 | 6.8 min | 0.55 | 0.074 mg/kg | 0.041 mg/kg |
| CCCN(C)C(C)CN1CCc2c(c(=O)oc3cc(OC)c(OC)cc23)C1 (configuration not stated) | 2.5 min |  |  |  |
| CC(CN1CCc2c(c(=O)oc3ccccc23)C1)N(C)C (configuration not stated) | 10 min | 21.6 |  |  |
| CC(CN1CCc2c(c(=O)oc3ccccc23)C1)N1CCCCC1 (configuration not stated) | 10 min | 5.8 | 0.038 mg/kg | 0.219 mg/kg |
| COc1cc2oc(=O)c3c(c2cc1OC)CCN(CCCN1CCCCC1)C3 | 1.6 min |  |  |  |
| CCN1CCCC1CN1CCc2c(c(=O)oc3cc(OC)c(OC)cc23)C1.Cl.Cl (configuration not stated) | 2.8 min |  |  |  |
| CN1[C@@H]2CC[C@H]1C[C@@H](OC(=O)C(CO)c1ccccc1)C2 (some centres not stated) [ATROPINE] |  | 0.46 | 0.007 mg/kg | 0.0032 mg/kg |
